# From PubChem
# This is a sample that favours compounds with a hit; in the whole collection about 4.2% have one here.
# Rad51 HR inh: human RAD51 strand exchange inhibitors, primary screen, biochemical, fluorescence; DNA repair protein RAD51 homolog 1 (Homo sapiens), Q06609; hRad51 DNA strand exchange, fluorescence dequenching; actives 0.085% (n = 200,000); inhibition, % at 10 µM;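 active = inhibition above 40% at the single screening dose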;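 also: 0% = DMSO control wells and 100% = blanks with heterologous ssDNA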
#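 Test system – preformed human Rad51 ssDNA filaments · Reagent – Donor/quencher-labelled 47-bp dsDNA substrate · Incubation – 37 °C 15-min filament assembly, 30-min compound preincubation, 15-min exchange · Signal – FRET fluorescence dequenching, excitation 485 nm, emission 520 nm · Read-out – percent inhibition from fluorescence, normalised to plate control and blank means · Benchmarks – plate control and blank wells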
# SKKanGAS inh: S. pyogenes SKKanGAS growth inhibitors in kanamycin, primary screen, streptokinase expression inhibitor project, SKKanGAS strain, BacTiter-Glo luminescence; 6 h; actives 1.3% (n = 300,000); AID 1662, 2009; inhibition, % at 7.5 µM;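 active = mean replicate score, as percent of positive control median, at least 50; inconclusive = mean below 50 but one replicate at or above 50; inactive = mean and every replicate below 50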;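 also: strain carries kanamycin resistance gene driven by streptokinase promoter and grows in 40 µg/ml kanamycin; loss of luminescence reflects streptokinase promoter inhibition or plain growth inhibition; 0% = median of DMSO wells and 100% = positive control at its reference dose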
# Ins promoter up: insulin promoter activators in MIN6 cells, imaging, high-content screening, mouse beta cells | MIN6 insulin promoter-GFP reporter; stronger effect = higher value | z-score at 5 µM | actives 0.3% (n = 190,000) | AID 1625, 2009;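 active = z-score above 3 at 5 µM with at least 500 cells counted in the well; inconclusive = wells under 500 cells, flagged as cytotoxic or low count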
# Autophagy HCS: autophagy modulators in MEF cells, primary screen, imaging, high-content, MEF GFP-LC3; MEF GFP-LC3 puncta imaging; test concentration mostly 10 µM; calls only at 10 µM (by protocol); actives 0.98% (n = 190,000);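 active = percentage of spot-positive cells more than 3 SD above its plate mean, without a fluorescence outlier flag or 80% toxicity; inconclusive = no clear call, values can overlap the other calls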;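 also: spot-positive cell cutoff set from DMSO-treated cells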
# Cl transport mod: KCC2 cotransporter modulators, thallium flux, primary screen, cell-based, HEK293 KCC2, FluoZin-2 fluorescence, MLSMR. Solute carrier family 12 member 5 (Homo sapiens), Q9H2X9. KCC2 cells, thallium flux FluoZin-2 fluorescence. B-score of Tl+ flux slope (higher = more flux/activation; lower = inhibition) at 10 µM. actives 2.2% (n = 190,000);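 active = thallium flux slope and its plate-corrected score both differing from the plate sample mean at a set confidence after two filtering rounds, in either direction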;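 also: slope of fluorescence scaled to starting intensity during 10 to 20 s after thallium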
# WT yeast gro inh: growth inhibition of WT strain, primary screen, mitochondrial fusion inhibitor project, WT and mutant strains, chemical genetic. mitochondrial fusion phenotypic screen. inhibition, % at 10 µM. actives 2.1% (n = 190,000). AID 1362, 2008; in the data active = inhibition above about 58%; tested in S. cerevisiae
# KCC2 secondary: KCC2 modulators in sodium-free buffer, confirmation, cell-based, HEK293 KCC2, thallium flux, secondary assay; normalised thallium flux (F/F0 slope) at 10 µM; shares compounds with Cl transport mod; actives 15% (n = 3,700); AID 1713, 2009; FluoZin2 fluorescence; stronger effect = higher value;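 active = thallium flux slope above the same plate's solvent-only control mean plus 3 SD; inconclusive = the two replicate wells disagree; inactive = no significant difference from solvent-only control wells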
# KCC2 bumet counter: thallium flux persisting under bumetanide in KCC2 cells, confirmation, counter-screen for KCC2 modulator project, cell-based, HEK293 KCC2, FluoZin2, secondary assay 3 | shares compounds with Cl transport mod | HEK293-KCC2 + bumetanide/ouabain; stronger effect = higher value | normalized thallium flux at 10 µM | actives 49% (n = 3,700);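 active = thallium entry rate above the same plate's blocked-transporter control wells by more than 3 SD; inconclusive = the two repeat wells disagree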;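 also: raw slope of fluorescence over initial fluorescence between 10 and 20 s after thallium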
# KCC2 sec2: KCC2 modulators without ouabain present, confirmation, cell-based, HEK293 KCC2, thallium flux, FluoZin2, secondary assay 2; shares compounds with Cl transport mod; thallium flux FluoZin2 fluorescence; actives lie on both sides; F/F0 rise rate, 10–20 s post-thallium; normalized thallium flux at 10 µM; actives 23% (n = 3,700); AID 1715, 2009;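 active = thallium flux slope more than 3 SD above or below the plate's solvent-only control mean, mostly below; inconclusive = the two repeat wells disagreed; inactive = no significant shift from solvent-only controls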;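 also: raw slope with 0.1% DMSO as baseline and bumetanide as block control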
# HEK293 Tl flux: thallium flux modulation in parental HEK cells, confirmation, counter-screen for KCC2 modulator project, cell-based, counterscreen 1; AID 1716, 2009; shares compounds with Cl transport mod; HEK293 parental cells, thallium flux FluoZin2, ouabain; baseline-ratio fluorescence slope, 10–20 s after thallium; thallium flux rate (normalised fluorescence) at 10 µM; actives 46% (n = 3,700);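 active = thallium flux rate significantly above the same plate's solvent-only control wells, beyond their mean plus 3 SD; inconclusive = the two replicate wells gave conflicting results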
# KCC2 ouabain: KCC2 inhibitors and activators, ouabain retest, confirmation, HEK-KCC2 cells; shares compounds with Cl transport mod; HEK293-KCC2, thallium flux FluoZin2 fluorescence; bidirectional: low = inhibitor, high = activator; actives 48% (n = 3,700); raw Tl+ flux slope (below DMSO = inhibition, above = activation) at 10 µM;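 active = thallium flux slope beyond 3 SD from same-plate DMSO control mean in most replicates, usually higher, sometimes lower; inconclusive = repeat tests gave conflicting results; inactive = no significant difference from controls in most replicates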;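 also: slope of initial-normalized fluorescence between seconds 10 and 20 after thallium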
# HEK counter2: native HEK Tl+ uptake effects, second counter-screen – HEK cells, counterscreen 2, counter-screen for KCC2 modulator project, confirmation | thallium flux slope at 10 µM | shares compounds with Cl transport mod | actives 33% (n = 3,700) | AID 1718, 2009 | HEK293 parental, thallium flux FluoZin-2 fluorescence slope;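 active = thallium flux slope above the same plate's solvent-control mean plus 3 SD in both duplicate wells; inconclusive = duplicate wells that disagreed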;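 also: run without ouabain in cells lacking the KCC2 cotransporter; slope of fluorescence scaled to its starting value between 10 and 20 s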
# Numbers without * were called inactive; i = inactive; ? = inconclusive; . = no result given.
SMILES,Rad51 HR inh,SKKanGAS inh,Ins promoter up,Autophagy HCS,Cl transport mod,WT yeast gro inh,KCC2 secondary,KCC2 bumet counter,KCC2 sec2,HEK293 Tl flux,KCC2 ouabain,HEK counter2
CC(C)c1nc2sc3c(=O)[nH]c(=S)[nH]c3c2c2c1CCC2,-8,18,.,i,-7.9*,6,0.016,0.0063*,?,0.0051*,0.0094*,?
Cc1ccc2nc3c(cc2c1)CN(Cc1ccco1)C(=NCC1CCCO1)S3 (centres undefined),4,22,-0.88,i,3*,21,0.0067,?,0.033,0.0075,0.019,0.011
CCCOc1ccc(NC(=O)C2CC(=O)N/C(=N/N=C(C)/C=C/c3ccc(N(C)C)cc3)S2)cc1 (centres undefined),-12,44,0.32,i,1.1,2,.,.,.,.,.,.
NCCNc1ccc(C(=O)N2c3ccccc3Sc3ccccc32)cc1[N+](=O)[O-],.,-2,.,.,.,.,.,.,.,.,.,.
S=C1NC2(CCCCC2)NN1c1ccccc1,.,-8,-0.22,i,.,44,.,.,.,.,.,.
O=c1[nH]c(=O)n(C2CCCO2)cc1F (centres undefined),1,-2,.,i,7.5*,-9,0.011,0.0064,0.037,0.0039,0.021,0.012
COn1c(-c2ccccc2)nc2ncccc21,.,-5,.,.,.,.,.,.,.,.,.,.
COC(=O)C1=C(Nc2ccc(C)cc2)C=C(C)C(C(=O)OC)C1c1cccc(OC)c1 (centres undefined),-4,-2,.,i,-0.66,41,.,.,.,.,.,.
Cc1ccc2nc(NC(=O)c3ccccc3F)sc2c1,.,0,.,.,.,.,.,.,.,.,.,.
CCOc1ccc(NC(=S)NC(=O)c2c(Cl)c(C)nn2C)c([N+](=O)[O-])c1,18,0,-0.48,i,9.4*,9,0.011,0.017*,0.034,?,?,0.012
O=C(NNc1nc(-c2ccc(Cl)cc2)cs1)c1ccco1,2,18,0.21,i,-4.6,13,.,.,.,.,.,.
C/C(CC(=O)Nc1cccnc1)=N\NC(=O)C(=O)NC(C)C,12,7,0.25,.,0.81,.,.,.,.,.,.,.
C=CCc1cccc(/C=N/NC(=O)CNc2ccccc2OC)c1O,10,6,-0.26,i,-0.17,-4,.,.,.,.,.,.
O=C(O)C1CCCCC1C(=O)NCc1ccccn1 (centres undefined),-4,7,-0.08,i,0.65,3,.,.,.,.,.,.
